This is one part of a sample in which hits are shown more often than they occur.
CHOP UPR activ: activators of apoptotic arm of unfolded protein response (CHOP) | CHO-CHOP luciferase reporter, UPR activation, luminescence; percent of tunicamycin response over DMSO baseline | activation, % at 10 µM | hit rate 0.34% among 330,000 | AID 449763;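 active = at 10 µM dose, activation of 40% or more, normalized to positive control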;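 note: 100% = tunicamycin at 10 µg/mL and 0% = DMSO alone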
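assay system = CHO CHOP reporter cells | amount = 500 CHO-CHOP cells per well | buffer or medium = F12 with 10% FBS | incubation = 16-18 h cell attachment, then 6 h compound exposure, 37 °C | detection = luminescence read with Steady-Glo | read-out = percent activation relative to tunicamycin control | controls = tunicamycin high control, DMSO low control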
CHOP inh: blocks CHOP induction under ER stress; CHO-K1 CHOP-promoter luciferase, tunicamycin-induced, 15-18 h; inhibition, % at 10 µM; hit rate 3.8% among 220,000;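 active = compounds that reduced the stress-induced luciferase reporter signal by more than about 70% of percent inhibition, limit read from the data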;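 note: 0% = tunicamycin plus vehicle and 100% = wells without tunicamycin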
UPR XBP1 act: activators of adaptive arm of unfolded protein response (XBP1); activation, % at 20 µM; CHO-XBP1 luciferase reporter, IRE1-XBP1 UPR activation, luminescence; percent of tunicamycin response, DMSO as zero; hit rate 0.33% among 330,000;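 active = versus positive control, 20 µM dose yields 30% or more activation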;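 note: 100% = tunicamycin at 10 µg/mL and 0% = DMSO only wells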
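Assay system: IRE1-XBP1 luciferase reporter CHO line. Input: 1000 cells/well. Buffer or medium: F12 with 10% serum. Doses: 20 µM, 1% DMSO. Times: overnight seeding at 37 °C, 6 h compound treatment at 37 °C. Technique: Steady-Glo luciferase glow luminescence, 10 min after reagent addition.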
FXN GAA850 act: frataxin GAA850 promoter activation; HEK293 lucGAA850 FXN promoter luciferase reporter, 24 h; percent of 10 µM SAHA response; activation, % at 6 µM; hit rate 0.56% among 360,000; AID 540364;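 active = activation above the average of all compounds screened plus 3 SD, cutoff fixed separately per campaign, cut at about 7.5% in these data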;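 note: 0% = DMSO wells and 100% = 10 µM SAHA wells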
GAA30 counter: activates GAA30 frataxin promoter, counter-screen for GAA850 activators; shares compounds with FXN GAA850 act; HEK293 lucGAA30 FXN promoter luciferase, 24 h; DMSO = 0%, 5 µM ipriflavone = 100%; activation, % at 6 µM; hit rate 66% among 1,900; AID 588350;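 active = mean activation above the mean of solvent-only control wells plus 3 SD, cut at about 22% in these data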;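 note: counterscreen of GAA850 promoter hits where activity marks nonselective or luminescence artifacts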
FXN GAA850 conf: confirmation of GAA850 frataxin (FXN) promoter activators. AID 588351. activation, % at 6 µM. hit rate 86% among 1,900. HEK293 lucGAA850 FXN promoter luciferase reporter, 24 h; 100% = activation by SAHA. shares compounds with FXN GAA850 act;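 active = mean activation above a set limit taken from the primary screen, cut at about 8% in these data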;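 note: 0% = DMSO wells and 100% = 10 µM SAHA wells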
* marks the source's active call; other numbers are inactive results; x = no result given; ! = a repeat was not active.

SMILES	CHOP UPR activ	CHOP inh	UPR XBP1 act	FXN GAA850 act	GAA30 counter	FXN GAA850 conf
CC(O)(c1ccccc1)c1nc(-c2ccncc2)cs1 (configuration not stated)	x	x	x	0.9	x	x
COc1cc(CNc2ncnc3c2ncn3[C@H]2CN(CCN3CCOCC3)C[C@@H](CO)O2)cc(OC)c1OC	x	x	x	1.3	x	x
COc1ccc(Nc2nc(N)nc(CSC(=S)N3CCCCC3)n2)cc1	6.5	5.1	5.0	8.2*	69.3*	22.8*
CC(=O)Nc1ncnc2c1c(-c1ccc(Cl)cc1)nn2C(C)(C)C	-0.6	58.4	13.3	10.8*	19.5	10.4*
CN(C)C(=S)N=c1ssc(=S)n1Cc1ccccc1	x	x	x	21.0*	3.8	28.1*
CNc1ncnc2c1ncn2[C@H]1CN(C2CCCC2)C[C@@H](CO)O1	x	x	x	1.0	x	x
O=C(/C=C/C=C/c1ccccc1)c1ccco1	19.9	-5.7	11.5	9.5*	106.2*	43.6*
c1ccc2nc3c(ccc4ccccc43)cc2c1	x	x	x	7.7*	105.8*	36.7*
O=C(O)CCS(=O)(=O)c1nc(-c2cccs2)cc(C(F)(F)F)n1	1.9	-42.4	-0.7	3.1	x	x
N#Cc1cccc(NC(=O)c2cc(C3CCCCN3C(=O)c3ccccn3)on2)c1 (configuration not stated)	x	x	x	0.0	x	x
Cc1c(CCOC(=O)C23CC4CC(CC(C)(C4)C2)C3)sc[n+]1CC(=O)c1ccccc1	0.2	10.1	1.3	8.3*	30.9*	19.9*
CC(C)Oc1cccc(C(=O)Nc2nnc([C@@H]3C[C@H](O)[C@@H](CO)O3)s2)c1	x	x	x	0.4	x	x
CCN1C(=O)[C@H]2[C@@H](c3ccc(C)cc3)N3C(=O)N(c4cccc(Br)c4)C(=O)[C@@]3(CC(C)C)[C@H]2C1=O	-1.0	x	-1.9	15.6*	21.9*	11.4*
CCCn1cnc2c(SCc3ccccc3)nc(N)nc21	x	x	x	5.8	x	x
COc1ccc(-c2nn(-c3ccccc3)cc2/C=N/NC(=O)c2ccc3c(c2)OCO3)cc1	7.7	-9.9	-6.0	x	x	x
Cc1c(CCOC(=O)CC23CC4CC(CC(C)(C4)C2)C3)sc[n+]1CC(=O)c1ccccc1	-0.6	53.8	-1.8	9.7*	12.3	14.2*
C[C@@H]1CN([C@@H](C)CO)C(=O)CCCn2cc(nn2)CO[C@H]1CN(C)S(=O)(=O)c1ccc(C#N)cc1	x	x	x	1.1	x	x
O=c1c(-c2ccccc2)cocc1-c1ccccc1	x	x	x	2.0	x	x
CCc1nc2ccc(C(=O)N3CCN(S(=O)(=O)CC)CC3)cn2c1N(CC)Cc1cccc(Br)c1	x	x	x	-1.0	x	x
CCOc1cccc(-c2cnc3cccnn23)c1	x	x	x	5.0	x	x
Cc1cc(C(=O)Nc2sc(C)c(-c3ccc(F)cc3)c2C(N)=O)no1	3.2	13.1	6.9	8.4*	105.8*	31.0*
Cn1ccnc1C(O)c1ccc(OCc2ccccc2)cc1 (configuration not stated)	0.6	-6.2	7.2	7.7*	57.8*	18.0*
c1cncc(-c2nc3ccccc3s2)c1	0.4	6.1	0.3	7.7*	86.3*	27.6*
NC(=O)c1c(NC(=O)c2ccccc2)sc2c1CCc1ccccc1-2	4.1	-26.6	0.6	7.7*	94.5*	35.4*
CC(=O)c1sc(NC(=O)COc2ccccc2)nc1C	4.1	-9.8	2.6	3.1	x	x
SMILES	CHOP UPR activ	CHOP inh	UPR XBP1 act	FXN GAA850 act	GAA30 counter	FXN GAA850 conf
CCc1ccc(O)c(-c2cc(C(=O)Nc3cccnc3)[nH]n2)c1	8.9	-12.3	2.0	7.8*	97.0*	30.5*
CCC(=O)N1CCC1(C)C(=O)Nc1ccc(OC(F)F)cc1 (configuration not stated)	x	x	x	-1.5	x	x
Cc1c(C(=O)Nc2ccccc2)csc1-c1ccccc1	2.7	38.6	-1.6	8.5*	112.5*	28.6*
CCOc1ccc(NC(=O)Cc2ccccc2)cc1	4.5	-19.1	0.4	8.4*	82.2*	31.4*
NC(=O)CC(NC(=O)Cc1ccc(Br)cc1)c1ccc(NCCc2cccc(F)c2)c([N+](=O)[O-])c1 (configuration not stated)	-1.5	-2.3	-3.0	-0.5	x	x
CCOC(=O)c1oc2c(c1C)/C(=N/O)CCC2	3.6	-5.0	9.0	8.0*	64.9*	22.8*
CC(=O)OCCNc1cc(SCc2ccco2)c2nonc2c1[N+](=O)[O-]	x	27.1	x	4.9	x	x
CCCNC(=O)c1ccccc1NC(=O)c1ccccc1N(C)S(=O)(=O)c1ccccc1	5.0	-7.4	-3.0	13.6*	8.3	19.0*
CC1CCc2c(sc(NC(=O)c3noc4c3CCCC4)c2C(N)=O)C1 (configuration not stated)	x	x	x	7.8*	102.4*	29.3*
CCN(C[C@H]1N[C@@](C)(C(=O)OC)[C@H]2C(=O)N(Cc3ccccc3)C(=O)[C@@H]12)C(=O)Nc1ccc(OC)cc1	2.9	x	0.1	9.4*	27.1*	9.3*
Cc1ccc(S(=O)(=O)NC(=O)C2(C)CCN2C(=O)CC2CCCCC2)nc1 (configuration not stated)	x	x	x	-0.2	x	x
COc1cc(/C=N/NC(=O)c2sc(N)c(C#N)c2C)ccc1O	0.7	25.7	0.6	11.0*	-13.2	44.3*
N#Cc1cnc(=S)n(-c2cc(C(F)(F)F)cc(C(F)(F)F)c2)c1N	x	x	x	-1.7	x	x
O=C(Nc1cccc(C(=O)Nc2cccc(Br)c2)c1)c1ccccc1	2.2	x	0.2	2.2	x	x
Cc1nnc(Cl)c2nn(-c3ccccc3F)c(C)c12	-0.3	7.6	-0.3	13.4*	8.3	6.6
O=C(O)c1ccc(N/N=C/c2ccncc2)cc1	-0.2	x	-3.8	0.7	x	x
CNc1nc(Nc2ccc(Br)cc2)nc(N)c1[N+](=O)[O-]	6.3	41.6	5.8	9.1*	91.1*	41.6*
Cn1cncc1C#Cc1ccc2c(=O)c3ccccc3oc2c1	6.6	x	10.8	7.9*	67.5*	39.9*
O=C(CSc1nc2ccccc2o1)NC1CCCC1	-0.9	-0.2	-3.5	7.6*	2.5	2.3
CCc1cccc(C)c1NC(=O)CN1C(=O)c2ccccc2S1(=O)=O	1.1	23.7	-3.2	17.5*	12.2	6.6
O=C(NCCN1CCOCC1)c1cc(-c2ccccc2)on1	0.6	6.9	4.9	17.4*	98.6*	42.1*
CC1(C(=O)OCc2cc(=O)n3cc(Br)ccc3n2)CC1(Cl)Cl (configuration not stated)	4.9	-19.7	3.6	8.9*	98.8*	40.1*
Nc1ccc(C#Cc2ccc3c(=O)c4ccccc4oc3c2)cc1	4.9	x	7.4	1.8	x	x
Cc1cccc(C(O)c2ncc(-c3ccccc3Cl)[nH]2)c1C (configuration not stated)	x	x	x	-1.0	x	x
CN1CCC2(CCN3CCc4c(oc5ccccc45)C3C2)N(C)C1=O (configuration not stated)	x	-3.6	x	x	x	x
CC(=O)NCCNc1nc2cc(-c3ccccc3C)sc2c(=O)n1C	x	x	x	1.2	x	x
